HTRA1 inh = blocks human HTRA1 serine peptidase; recombinant HTRA1, FP-rhodamine activity-based probe, fluorescence polarization; inhibition, % at 5.96 µM; 0.5% of 340,000 active; AID 504803; in the data active = inhibition above about 36%
SIAE inh = human SIAE inhibition, primary screen; Q9HAT2; AID 1053197; SIAE FP-Rh probe binding, fluorescence polarization; 0.69% of 370,000 active; inhibition, % at 9.66 µM;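 active = inhibition above a cutoff: mean of compounds within the control limits plus 3 SD of those, cut at about 17% in these data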
TCR CD3 inh = inhibitors of human TCR-CD3 interaction | 0.37% of 360,000 active | inhibition, % at 9.4 µM | TAMRA-labeled TCR probe fluorescence, biochemical; in the data active = inhibition above about 19%;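 also: recombinant mutant TCR 2C K166C tagged with TAMRA read by polarization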
pPAFAH FP inh = inhibitors of human plasma PAF acetylhydrolase (pPAFAH); Q13093; recombinant pPAFAH, FP-rhodamine probe fluorescence polarization; 1.5% of 330,000 active; inhibition, % at 3.39 µM;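 active = inhibition above the mean inhibition across the screen plus 3 SD, cut at about 25% in these data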;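 also: inhibitors block binding of the rhodamine activity-based probe so polarization drops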
Target sequence (Q13093 whole entry, looked up): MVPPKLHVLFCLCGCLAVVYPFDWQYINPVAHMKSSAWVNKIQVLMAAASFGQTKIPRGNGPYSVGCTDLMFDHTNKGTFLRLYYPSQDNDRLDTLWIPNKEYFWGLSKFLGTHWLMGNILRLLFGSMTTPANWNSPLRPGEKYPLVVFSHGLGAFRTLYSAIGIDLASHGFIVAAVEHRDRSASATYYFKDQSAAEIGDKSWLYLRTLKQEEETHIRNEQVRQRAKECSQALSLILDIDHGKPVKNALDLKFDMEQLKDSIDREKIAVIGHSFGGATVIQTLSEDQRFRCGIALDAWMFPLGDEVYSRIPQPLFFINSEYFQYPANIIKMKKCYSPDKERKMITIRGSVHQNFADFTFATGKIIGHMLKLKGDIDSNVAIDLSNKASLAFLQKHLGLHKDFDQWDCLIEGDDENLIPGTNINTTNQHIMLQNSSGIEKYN
ABHD4 inh = inhibitors of mouse ABHD4; Q8VD66; purified mABHD4, FP-Rh probe fluorescence polarization; inhibition, % at 8.92 µM; 0.54% of 370,000 active; AID 720543;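 active = inhibition exceeding the mean over every tested compound plus 3 SD, cut at about 30% in these data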
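Doses – 8.92 µM, single dose · Material – wild-type mouse ABHD4 protein · Replication – single well per compound (singlicate) · Measure – percent inhibition of probe binding, normalized to plate controls · Schedule – 45 min compound pre-incubation plus 60 min probe step, 25 °C · Detection – fluorescence polarization with parallel and perpendicular emission, 525/598 nm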
Each line names hits and unclear results; the compound was inactive in the other large screens. An excerpt weighted towards active compounds, which were near 2.3% of everything screened.

CC(C)(C)NC(=S)N/N=C/c1cc(Br)c(O)c(Br)c1	pPAFAH FP inh 34
COc1ccccc1NC(=O)c1c([N+](=O)[O-])c(C(C)(C)C)nn1C	pPAFAH FP inh 31
COc1ccc(NS(=O)(=O)c2ccc(OC)c(N(C)S(=O)(=O)c3ccc(Cl)cc3)c2)cc1	pPAFAH FP inh 28
CC1CCc2c(sc(NC(=O)c3ccc(Cn4cc([N+](=O)[O-])cn4)o3)c2C#N)C1 (stereo not drawn)	pPAFAH FP inh 31.3
COc1ccccc1NC(=O)c1ccc(NC(=O)COC(=O)C2CC2C)cc1 (stereo not drawn)	pPAFAH FP inh 34
CCC(=O)N1CCc2cc(Br)c(S(=O)(=O)NCCCN(C)Cc3ccccc3)cc21	none (no result: HTRA1 inh, TCR CD3 inh, pPAFAH FP inh)
Cc1ccc2nc(Cl)c(-c3ccccc3)cc2c1	pPAFAH FP inh 30.9 (no result: HTRA1 inh)
Cc1ccccc1NC(=O)c1ccco1	none
CCOC(=O)[C@]12CCC=C1N(Cc1ccco1)C(=O)[C@H](CC(=O)N1CCN(C(=O)c3ccco3)CC1)C2	none (no result: HTRA1 inh, pPAFAH FP inh)
CC(=O)NNC(=O)CCn1nnc2ccccc21	none
CC(C)C1CC(N(C)C)=CC(=S)N1 (stereo not drawn)	none (no result: HTRA1 inh, pPAFAH FP inh)
O=C(CCn1nnc2ccccc21)NNC(=O)C1CCCCC1	pPAFAH FP inh 25.4
COc1ccc(-c2cc3ccccc3n2CC(O)CN2CCCCC2)cc1 (stereo not drawn)	none
CN(C(=O)c1cc(COc2ccc(F)cc2Cl)on1)C1CCOC1 (stereo not drawn)	none (no result: pPAFAH FP inh)
CCCCCCCCN1C(=O)[C@@H](CC(=O)NCCc2ccccc2OC)C[C@@]2(C(=O)OC)C1=C[C@H](C(C)C)O[C@@H]2C1CC1	none (no result: HTRA1 inh, TCR CD3 inh, pPAFAH FP inh)
O=C(CSc1ncccn1)N1CCN(C(=O)CSc2ncccn2)CC1	none
CCOc1ccc(N2CSC3=C(C#N)C(c4ccco4)CC(=O)N3C2)cc1 (stereo not drawn)	pPAFAH FP inh 47.7
Cc1cc(C(=O)COC(=O)C2=COCCO2)c(C)n1-c1ccc2c(c1)OCO2	SIAE inh 17.4
O=C(N=C1N(Cc2ccccc2)[C@@H](Cc2ccccc2)[C@]2(C=C3CCCCC3n3c(=O)n(-c4ccccc4)c(=O)n32)N1C(=O)OCc1ccccc1)c1ccccc1 (stereo partly drawn)	none (no result: HTRA1 inh, TCR CD3 inh, pPAFAH FP inh)
O=C(CSc1nc2ccccc2o1)c1cc2ccccc2oc1=O	pPAFAH FP inh 26
Cc1cc(C)c(NC(=O)C2C(=O)Nc3ccccc3C(=O)N2C(C)(C)C)c(C)c1 (stereo not drawn)	none (no result: HTRA1 inh, pPAFAH FP inh)
Nc1ccc2c(c1)C(=O)c1ccccc1-2	none
CCN(CC)c1c2c(nc3ncnn13)CCCC2	none (no result: HTRA1 inh, TCR CD3 inh, pPAFAH FP inh)
COc1ccc2c(CC(=O)OCC(=O)Nc3cccc(C)c3)coc2c1	pPAFAH FP inh 33
Nc1nc(N)c2cc(Sc3ccc4ccccc4c3)ccc2n1	SIAE inh 29 (no result: HTRA1 inh)
CC(=NNc1ccc2ccccc2n1)c1ccccn1	none (no result: HTRA1 inh, pPAFAH FP inh)
COc1cc(/C=N/Nc2nc(N3CCCC3)nc(N3CCCC3)n2)ccc1O	none
COc1ccc(C(=O)OCCCN(C)C2CN(Cc3cn(Cc4ccc([N+](=O)[O-])cc4)nn3)S(=O)(=O)C2)cc1OC (stereo not drawn)	none (no result: HTRA1 inh, TCR CD3 inh, pPAFAH FP inh)
O=C(Oc1nsnc1N1CCOCC1)c1ccccc1	none
COC(=O)[C@]1(CNS(=O)(=O)c2ccc(F)cc2)CC(=O)N(C)[C@@H]1c1ccccc1	none (no result: HTRA1 inh, TCR CD3 inh, pPAFAH FP inh)
Cc1ccccc1NS(=O)(=O)c1ccc(NC(=O)c2nc3ncccn3n2)cc1	pPAFAH FP inh 29
CCOC(=O)[C@@H](NC(=O)CC[C@H]1O[C@@H](n2cc(C)c(=O)[nH]c2=O)C[C@@H]1O)C(C)C	none (no result: pPAFAH FP inh)
Cc1cc(C)nc(N2CCC(C(=O)N(C)CCc3ccccn3)CC2)n1	none (no result: HTRA1 inh, TCR CD3 inh, pPAFAH FP inh)
O=S1(=O)N[C@@H](Cc2ccccc2)COc2cc(N3CCSCC3)ccc21	none (no result: HTRA1 inh, pPAFAH FP inh)
CCOC(=O)C(Cc1ccccc1)P(=O)(OCC)OCC (stereo not drawn)	none (no result: HTRA1 inh, TCR CD3 inh, pPAFAH FP inh)
CCCCCN1CCCCC(NC(=O)c2ccccc2C)C1=O (stereo not drawn)	none (no result: HTRA1 inh, TCR CD3 inh, pPAFAH FP inh)
Cc1sc2nc(CSCC(=O)N(CCC#N)c3ccccc3)[nH]c(=O)c2c1C	TCR CD3 inh 20
O=C(COC(=O)c1ccc([N+](=O)[O-])s1)NCc1ccc(F)cc1	pPAFAH FP inh 25.6
Cc1ccc(CCNS(=O)(=O)c2ccc3c(c2)C(C)(C)C(=O)N3C)cc1	pPAFAH FP inh 25.2
CC(C)NC(=O)CC1C(=O)NCCN1CC(c1ccccc1)c1ccccc1 (stereo not drawn)	pPAFAH FP inh 28.6

Assay outcomes: PubChem, The Scripps Research Institute Molecular Screening Center
